Results published in ChEMBL document CHEMBL4330104, “Synthesis, biological evaluations and computational studies of N-(3-(-2-(7-Chloroquinolin-2-yl)vinyl) benzylidene)anilines as fungal biofilm inhibitors” (Bioorg Med Chem Lett, 2019).
≈ marks a conversion by molar mass, not a printed value.

Key:
Escherichia coli = assay: Antibacterial activity against Escherichia coli NCIM 2256 after 24 hrs by two-fold serial dilution method; format: functional; conditions: NCIM 2256, 24 h
How it was run: (§1)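 Bacterial inocula taken from 24 h nutrient agar cultures at 37±1 °C, brought to […] with sterile saline, grown in nutrient broth. Compounds tested as two-fold serial dilutions at 400, 200, 100, 50, 25, 12.5, 6.25 and 3.13 µg/mL, with ciprofloxacin as reference. Incubation at 37±1 °C; MIC read after 24 h.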

Candida albicans [1] = assay: Antibiofilm activity against Candida albicans NCIM 3471 after 24 hrs by MTT assay; format: functional, organism-based; conditions: NCIM 3471, 24 h
How it was run: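 Biofilms formed from C. albicans at 10^5 cells/well in RPMI, exposed to 0–100 µM compound (fluconazole reference) for 24 h at 30 °C. Wells washed with phosphate buffer, then MTT (1 µg/µL) added for 3 h in the dark. Formazan dissolved in DMSO, absorbance read at 575 nm. IC50 for 50% biofilm inhibition taken from the inhibition curve.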

Candida albicans [2] = assay: Antifungal activity against Candida albicans NCIM 3471 after 48 to 72 hrs by SDA agar dilution method; format: functional
How it was run: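 CLSI agar method. Compounds dissolved in DMSO. C. albicans subcultured on Sabouraud dextrose agar at 25 °C for 72 h, suspended in sterile water at 10^5 cells/mL, and inoculated onto test, drug-free and DMSO control plates. Plates incubated at 25 °C. MIC taken as the lowest concentration that prevents macroscopically visible colonies, read at 48 h and 72 h.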

Staphylococcus aureus = assay: Antibacterial activity against Staphylococcus aureus NCIM 2901 after 24 hrs by two-fold serial dilution method; format: functional; conditions: NCIM 2901, 24 h; how it was run: as §1
Bacillus subtilis = assay: Antibacterial activity against Bacillus subtilis NCIM 2063 after 24 hrs by two-fold serial dilution method; format: functional; conditions: NCIM 2063, 24 h; how it was run: as §1
Pseudomonas aeruginosa = assay: Antibacterial activity against Pseudomonas aeruginosa NCIM 2036 after 24 hrs by two-fold serial dilution method; format: functional; conditions: NCIM 2036, 24 h; how it was run: as §1

SMILES	MIC (Escherichia coli) [µg/mL]	IC50 (Candida albicans [1]) [µM]	MIC (Candida albicans [2]) [µg/mL]	MIC (Staphylococcus aureus) [µg/mL]	MIC (Bacillus subtilis) [µg/mL]	MIC (Pseudomonas aeruginosa) [µg/mL]
O=[N+]([O-])c1cccc(/N=C/c2cccc(/C=C/c3ccc4ccc(Cl)cc4n3)c2)c1	185 (≈ 447 µM)	83.6	106 (≈ 256 µM)	104 (≈ 252 µM)	17.4 (≈ 42 µM)	190 (≈ 459 µM)
COc1ccc(/N=C/c2cccc(/C=C/c3ccc4ccc(Cl)cc4n3)c2)cc1	120 (≈ 301 µM)	97.5	105 (≈ 263 µM)	94.8 (≈ 238 µM)	17.6 (≈ 44.1 µM)	167 (≈ 419 µM)
Clc1ccc(/N=C/c2cccc(/C=C/c3ccc4ccc(Cl)cc4n3)c2)cc1	45 (≈ 112 µM)	66.2	94.2 (≈ 234 µM)	170 (≈ 422 µM)	31.6 (≈ 78.4 µM)	228 (≈ 567 µM)
Cc1ccc(/N=C/c2cccc(/C=C/c3ccc4ccc(Cl)cc4n3)c2)cc1	205 (≈ 535 µM)	96.2	164 (≈ 429 µM)	98.5 (≈ 257 µM)	17 (≈ 44.3 µM)	177 (≈ 462 µM)
FC(F)(F)c1cccc(/N=C/c2cccc(/C=C/c3ccc4ccc(Cl)cc4n3)c2)c1	102 (≈ 233 µM)	87.2	191 (≈ 437 µM)	71.3 (≈ 163 µM)	33.4 (≈ 76.5 µM)	142 (≈ 325 µM)
Clc1ccc2ccc(/C=C/c3cccc(/C=N/c4ccccc4)c3)nc2c1	110 (≈ 298 µM)	199	98.8 (≈ 268 µM)	91.6 (≈ 248 µM)	32.4 (≈ 87.7 µM)	102 (≈ 277 µM)
Cc1ccccc1/N=C/c1cccc(/C=C/c2ccc3ccc(Cl)cc3n2)c1	68.5 (≈ 179 µM)	166	104 (≈ 273 µM)	85.3 (≈ 223 µM)	136 (≈ 356 µM)	185 (≈ 483 µM)
O=[N+]([O-])c1ccc(/N=C/c2cccc(/C=C/c3ccc4ccc(Cl)cc4n3)c2)cc1	150 (≈ 362 µM)	92.1	121 (≈ 293 µM)	166 (≈ 400 µM)	15.7 (≈ 37.9 µM)	200 (≈ 484 µM)
FC(F)(F)c1ccccc1/N=C/c1cccc(/C=C/c2ccc3ccc(Cl)cc3n2)c1	67.5 (≈ 155 µM)	94.3	282 (≈ 646 µM)	55.3 (≈ 127 µM)	36.2 (≈ 82.9 µM)	250 (≈ 572 µM)
FC(F)(F)c1ccc(/N=C/c2cccc(/C=C/c3ccc4ccc(Cl)cc4n3)c2)cc1	84.5 (≈ 193 µM)	51.2	174 (≈ 399 µM)	89.7 (≈ 205 µM)	37.7 (≈ 86.2 µM)	91.5 (≈ 209 µM)
O=C(O)c1cn(C2CC2)c2cc(N3CCNCC3)c(F)cc2c1=O [CIPROFLOXACIN]	–	–	–	–	–	50 (≈ 151 µM)
OC(Cn1cncn1)(Cn1cncn1)c1ccc(F)cc1F [FLUCONAZOLE]	–	–	50 (≈ 163 µM)	–	–	–
